In ChEMBL document CHEMBL3351505, “Ultrasound-assisted synthesis of novel 1,2,3-triazoles coupled diaryl sulfone moieties by the CuAAC reaction, and biological evaluation of them as antioxidant and antimicrobial agents” (Eur J Med Chem, 2014):
Converted amounts (≈) assume the structure as drawn. The source made the active and inactive calls. No cut-off for these calls is given here.

How the values were obtained:
Escherichia coli [1] = experiment: Antibacterial activity against Escherichia coli ATCC 25922 using 100 uL of test compound after 24 hrs by agar well diffusion method; format: functional
How it was run: (§1)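 Agar well diffusion. Nutrient agar was spread with bacterial suspension at 1×10⁸ CFU/mL, and 10 mm wells were cut. Wells were loaded with compound solution made at 200 mg per 1 mL DMSO. Plates were incubated 24 h at 37 °C and inhibition zones were measured. DMSO served as the negative control.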

Pseudomonas aeruginosa [2] = experiment: Antibacterial activity against Pseudomonas aeruginosa ATCC 27953 using 100 uL of test compound after 24 hrs by agar well diffusion method; format: functional; how it was run: as §1
Saccharomyces cerevisiae [3] = experiment: Antifungal activity against Saccharomyces cerevisiae using 100 uL of test compound after 48 hrs by agar well diffusion method; format: functional
How it was run: as §1, with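 “Sabouraud dextrose” for “Nutrient”, “yeast or fungal” for “bacterial”, “1×10⁶” for “1×10⁸”, “48” for “24”, “28” for “37”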

Escherichia coli [4] = experiment: Antibacterial activity against Escherichia coli ATCC 25922 after 24 hrs by two fold serial dilution method; format: functional
Bacillus subtilis [5] = experiment: Antibacterial activity against Bacillus subtilis ATCC 6633 after 24 hrs by two fold serial dilution method; format: functional
Priestia megaterium [6] = experiment: Antibacterial activity against Bacillus megaterium ATCC 9885 using 100 uL of test compound after 24 hrs by agar well diffusion method; format: functional; how it was run: as §1
Staphylococcus aureus [7] = experiment: Antibacterial activity against Staphylococcus aureus ATCC 29213 after 24 hrs by two fold serial dilution method; format: functional
Candida albicans [8] = experiment: Antifungal activity against Candida albicans NRRL Y-477 using 100 uL of test compound after 48 hrs by agar well diffusion method; format: functional
How it was run: as §1, with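 “Sabouraud dextrose” for “Nutrient”, “yeast or fungal” for “bacterial”, “1×10⁶” for “1×10⁸”, “48” for “24”, “28” for “37”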

Micrococcus luteus [9] = experiment: Antibacterial activity against Sarcina lutea after 24 hrs by two fold serial dilution method; format: functional
Aspergillus niger [10] = experiment: Antifungal activity against Aspergillus niger using 100 uL of test compound after 48 hrs by agar well diffusion method; format: functional
How it was run: as §1, with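 “Sabouraud dextrose” for “Nutrient”, “yeast or fungal” for “bacterial”, “1×10⁶” for “1×10⁸”, “48” for “24”, “28” for “37”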

Klebsiella pneumoniae [11] = experiment: Antibacterial activity against Klebsiella pneumoniae ATCC 13883 using 100 uL of test compound after 24 hrs by agar well diffusion method; format: functional; how it was run: as §1
Micrococcus luteus [12] = experiment: Antibacterial activity against Sarcina lutea using 100 uL of test compound after 24 hrs by agar well diffusion method; format: functional; how it was run: as §1
Staphylococcus aureus [13] = experiment: Antibacterial activity against Staphylococcus aureus ATCC 29213 using 100 uL of test compound after 24 hrs by agar well diffusion method; format: functional; how it was run: as §1
Saccharomyces cerevisiae [14] = experiment: Antifungal activity against Saccharomyces cerevisiae after 48 hrs by two fold serial dilution method; format: functional
How it was run: (§2)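 Two-fold serial broth dilution in a suitable broth, run only on compounds giving inhibition zones of at least 16 mm. Final concentrations were […]. Each 5 mL received 0.1 mL inoculum and was incubated 48 h at 28 °C. MIC was the lowest concentration without growth.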

Pseudomonas aeruginosa [15] = experiment: Antibacterial activity against Pseudomonas aeruginosa ATCC 27953 after 24 hrs by two fold serial dilution method; format: functional
Aspergillus niger [16] = experiment: Antifungal activity against Aspergillus niger after 48 hrs by two fold serial dilution method; format: functional; how it was run: as §2
Klebsiella pneumoniae [17] = experiment: Antibacterial activity against Klebsiella pneumoniae ATCC 13883 after 24 hrs by two fold serial dilution method; format: functional
Candida albicans [18] = experiment: Antifungal activity against Candida albicans NRRL Y-477 after 48 hrs by two fold serial dilution method; format: functional; how it was run: as §2
[19] = Antioxidant activity assessed as DPPH free radical scavenging activity by spectrophotometric assay; format: physicochemical
How it was run: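 Sample solutions at several concentrations were added to 0.004% DPPH in methanol and incubated 60 min in the dark. Absorbance was read at 517 nm against a blank. Inhibition % = (A_blank − A_sample)/A_blank × 100, where the control contained all reagents except the test compound.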

Priestia megaterium [20] = experiment: Antibacterial activity against Bacillus megaterium ATCC 9885 after 24 hrs by two fold serial dilution method; format: functional; settings: ATCC 9885, 24 h
Bacillus subtilis [21] = experiment: Antibacterial activity against Bacillus subtilis ATCC 6633 using 100 uL of test compound after 24 hrs by agar well diffusion method; format: functional; how it was run: as §1

| SMILES | MIC (Escherichia coli [4]; ATCC 25922, 24 h) [µg/mL] | MIC (Bacillus subtilis [5]) | MIC (Micrococcus luteus [9]) | MIC (Saccharomyces cerevisiae [14]) | MIC (Pseudomonas aeruginosa [15]) | MIC (Aspergillus niger [16]) [µg/mL] | MIC (Klebsiella pneumoniae [17]; ATCC 13883, 24 h) [µg/mL] | MIC (Candida albicans [18]) | IC50 [19] | MIC (Priestia megaterium [20]) [µg/mL] | diameter of the inhibition zone (DIZ) (Escherichia coli [1]) [mm] | diameter of the inhibition zone (DIZ) (Pseudomonas aeruginosa [2]) [mm] | diameter of the inhibition zone (DIZ) (Saccharomyces cerevisiae [3]) | diameter of the inhibition zone (DIZ) (Priestia megaterium [6]) [mm] | diameter of the inhibition zone (DIZ) (Candida albicans [8]) [mm] | diameter of the inhibition zone (DIZ) (Aspergillus niger [10]) [mm] | diameter of the inhibition zone (DIZ) (Klebsiella pneumoniae [11]) [mm] | diameter of the inhibition zone (DIZ) (Micrococcus luteus [12]) [mm] | diameter of the inhibition zone (DIZ) (Staphylococcus aureus [13]) | diameter of the inhibition zone (DIZ) (Bacillus subtilis [21]) | further results |
| --- | --- | --- | --- | --- | --- | --- | --- | --- | --- | --- | --- | --- | --- | --- | --- | --- | --- | --- | --- | --- | --- |
| CC(Cc1cn(CC(=O)c2ccc(Br)cc2)nn1)(OCc1cn(CC(=O)c2ccc(Br)cc2)nn1)c1ccc(S(=O)(=O)c2ccccc2)cc1 (stereo not drawn) | 100 (≈ 122 µM) | inactive | 100 µg/mL (≈ 122 µM) | inactive | 100 µg/mL (≈ 122 µM) | 25 (≈ 30.5 µM) | 100 (≈ 122 µM) | inactive | Not Active | 100 (≈ 122 µM) | 24 | 26 | 14 mm | 23 | 15 | 32 | 26 | 24 | 24 mm | 14 mm | MIC (Staphylococcus aureus [7]; ATCC 29213, 24 h): 100 µg/mL (≈ 122 µM) |
| O=C(Cn1cc(COC(Cc2cn(CC(=O)c3ccc(F)cc3)nn2)c2ccc(S(=O)(=O)c3ccccc3)cc2)nn1)c1ccc(F)cc1 (stereo not drawn) | – | – | 200 µg/mL (≈ 293 µM) | 200 µg/mL (≈ 293 µM) | inactive | 50 (≈ 73.2 µM) | 200 (≈ 293 µM) | – | 275 µg/mL (≈ 403 µM) | 200 (≈ 293 µM) | 14 | 15 | 19 mm | 17 | 22 | 32 | 16 | 20 | 26 mm | 19 mm | MIC (Escherichia coli [4]): inactive; MIC (Bacillus subtilis [5]; ATCC 6633, 24 h): 200 µg/mL (≈ 293 µM); MIC (Staphylococcus aureus [7]; ATCC 29213, 24 h): 100 µg/mL (≈ 146 µM); MIC (Candida albicans [18]; NRRL Y-477, 48 h): 200 µg/mL (≈ 293 µM) |
| CC(Cc1cn(CC(=O)c2ccc(S(=O)(=O)c3ccccc3)cc2)nn1)(OCc1cn(CC(=O)c2ccc(S(=O)(=O)c3ccccc3)cc2)nn1)c1ccc(S(=O)(=O)c2ccccc2)cc1 (stereo not drawn) | 200 (≈ 213 µM) | inactive | 100 µg/mL (≈ 106 µM) | inactive | 200 µg/mL (≈ 213 µM) | 25 (≈ 26.6 µM) | 200 (≈ 213 µM) | inactive | 600 µg/mL (≈ 638 µM) | 200 (≈ 213 µM) | 17 | 19 | 14 mm | 22 | 15 | 34 | 19 | 25 | 14 mm | 14 mm | MIC (Staphylococcus aureus [7]): inactive |

The next lines start with results.

| MIC (Escherichia coli [4]; ATCC 25922, 24 h) [µg/mL] | MIC (Bacillus subtilis [5]) | MIC (Micrococcus luteus [9]) | MIC (Saccharomyces cerevisiae [14]) | MIC (Pseudomonas aeruginosa [15]) | MIC (Aspergillus niger [16]) [µg/mL] | MIC (Klebsiella pneumoniae [17]; ATCC 13883, 24 h) [µg/mL] | MIC (Candida albicans [18]) | IC50 [19] | MIC (Priestia megaterium [20]) [µg/mL] | SMILES | diameter of the inhibition zone (DIZ) (Escherichia coli [1]) [mm] | diameter of the inhibition zone (DIZ) (Pseudomonas aeruginosa [2]) [mm] | diameter of the inhibition zone (DIZ) (Saccharomyces cerevisiae [3]) | diameter of the inhibition zone (DIZ) (Priestia megaterium [6]) [mm] | diameter of the inhibition zone (DIZ) (Candida albicans [8]) [mm] | diameter of the inhibition zone (DIZ) (Aspergillus niger [10]) [mm] | diameter of the inhibition zone (DIZ) (Klebsiella pneumoniae [11]) [mm] | diameter of the inhibition zone (DIZ) (Micrococcus luteus [12]) [mm] | diameter of the inhibition zone (DIZ) (Staphylococcus aureus [13]) | diameter of the inhibition zone (DIZ) (Bacillus subtilis [21]) | further results |
| --- | --- | --- | --- | --- | --- | --- | --- | --- | --- | --- | --- | --- | --- | --- | --- | --- | --- | --- | --- | --- | --- |
| 200 (≈ 417 µM) | – | 200 µg/mL (≈ 417 µM) | inactive | 200 µg/mL (≈ 417 µM) | 50 (≈ 104 µM) | 200 (≈ 417 µM) | inactive | 425 µg/mL (≈ 886 µM) | 200 (≈ 417 µM) | CC(O)(Cc1cn(CC(=O)c2ccc(F)cc2)nn1)c1ccc(S(=O)(=O)c2ccccc2)cc1 (stereo not drawn) | 19 | 22 | inactive | 17 | 15 | 32 | 19 | 21 | 17 mm | 19 mm | MIC (Bacillus subtilis [5]; ATCC 6633, 24 h): 200 µg/mL (≈ 417 µM); MIC (Staphylococcus aureus [7]; ATCC 29213, 24 h): 200 µg/mL (≈ 417 µM) |
| 200 (≈ 332 µM) | inactive | inactive | 200 µg/mL (≈ 332 µM) | inactive | 50 (≈ 83.1 µM) | 200 (≈ 332 µM) | inactive | 20 µg/mL (≈ 33.2 µM) | 200 (≈ 332 µM) | CC(O)(Cc1cn(CC(=O)c2ccc(S(=O)(=O)c3ccccc3)cc2)nn1)c1ccc(S(=O)(=O)c2ccccc2)cc1 (stereo not drawn) | 19 | 15 | 17 mm | 17 | 15 | 32 | 18 | 14 | inactive | inactive | MIC (Staphylococcus aureus [7]): inactive |
| – | – | 200 µg/mL (≈ 430 µM) | inactive | 200 µg/mL (≈ 430 µM) | 50 (≈ 107 µM) | – | inactive | 275 µg/mL (≈ 591 µM) | 200 (≈ 430 µM) | O=C(Cn1cc(CC(O)c2ccc(S(=O)(=O)c3ccccc3)cc2)nn1)c1ccc(F)cc1 (stereo not drawn) | 14 | 19 | inactive | 17 | 13 | 32 | 15 | 20 | 14 mm | 19 mm | MIC (Escherichia coli [4]): inactive; MIC (Bacillus subtilis [5]; ATCC 6633, 24 h): 200 µg/mL (≈ 430 µM); MIC (Staphylococcus aureus [7]): inactive; MIC (Klebsiella pneumoniae [17]): inactive |
| 200 (≈ 461 µM) | – | 200 µg/mL (≈ 461 µM) | 200 µg/mL (≈ 461 µM) | 200 µg/mL (≈ 461 µM) | 25 (≈ 57.7 µM) | 100 (≈ 231 µM) | – | 600 µg/mL (≈ 1380 µM) | 200 (≈ 461 µM) | CC(O)(Cc1cn(Cc2ccccc2)nn1)c1ccc(S(=O)(=O)c2ccccc2)cc1 (stereo not drawn) | 22 | 23 | 16 mm | 17 | 19 | 32 | 24 | 23 | 22 mm | 16 mm | MIC (Bacillus subtilis [5]; ATCC 6633, 24 h): 200 µg/mL (≈ 461 µM); MIC (Staphylococcus aureus [7]; ATCC 29213, 24 h): 200 µg/mL (≈ 461 µM); MIC (Candida albicans [18]; NRRL Y-477, 48 h): 200 µg/mL (≈ 461 µM) |
| 200 (≈ 303 µM) | inactive | 200 µg/mL (≈ 303 µM) | 200 µg/mL (≈ 303 µM) | 200 µg/mL (≈ 303 µM) | 50 (≈ 75.7 µM) | 200 (≈ 303 µM) | inactive | 125 µg/mL (≈ 189 µM) | 200 (≈ 303 µM) | CC(Cc1cn(CC(=O)c2ccccc2)nn1)(OCc1cn(CC(=O)c2ccccc2)nn1)c1ccc(S(=O)(=O)c2ccccc2)cc1 (stereo not drawn) | 21 | 19 | 16 mm | 17 | 15 | 28 | 23 | 17 | inactive | 16 mm | MIC (Staphylococcus aureus [7]): inactive |
